Unmarked numbers belong to inactive results. Inconclusive results are not listed. Calls of active or inactive are those of the source.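 How the source made its calls, unless noted: active means growth inhibition above 25% in both replicates, a cutoff set 3 SD above the mean; inconclusive means above 25% in only one replicate; inactive means the rest.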

We go through 18 compounds from PubChem BioAssay.

The nature of test [1]: S. cerevisiae growth inhibition in permissive medium (OD615), pilot counter-assay for S. cerevisiae lifespan shortening project, permissive growth control (AID 705). As to conditions: OD615, 24 h, at 10 µM, stronger effect = higher value. In short, it runs like this: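 System: S. cerevisiae with engineered DeaD lifespan system / Measured by: absorbance (optical density) at 615 nm / Read-out: reduction in yeast growth (OD615) / Times: 4 h cell pre-growth, 24 h exposure at 30 °C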

The nature of test [2]: S. cerevisiae growth inhibition in restrictive medium, OD615, pilot screen, restrictive growth control, yeast lifespan reduction project (AID 706;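 active means growth inhibition above a set limit, 3 SD over mean compound inhibition, in both replicates, cut at about 43% in these data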;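 further: modified DeaD lifespan yeast strain shifted to restrictive glucose medium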). As to conditions: OD615, 48 h, at 10 µM, stronger effect = higher value. In short, it runs like this: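 System: Engineered S. cerevisiae DeaD strain | Buffer or medium: Glucose-based CSMM-D restrictive medium | Schedule: 4 h pre-incubation, 48 h exposure at 30 °C | Technique: Optical density at 615 nm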

Test [3] is described as follows: doxorubicin toxicity protection in MRP-1 cells – H69AR cells, CellTiter-Glo, duplicate, MRP-1 activator project, pilot screen (AID 807;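 active means viability increase at or above a cutoff of the median across tested compounds plus 3 SD, cut at about 8.5% in these data, passing the limit was not always enough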;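 further: compound pretreatment 18-22 h then 72 h combined with doxorubicin; 0% = doxorubicin alone and 100% = vehicle without doxorubicin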). As to conditions: H69AR viability with doxorubicin, CellTiter-Glo luminescence; at 10 µM; stronger effect = higher value.
The nature of test [4]: viability of HCT116 without oncogenic beta-catenin – human colon tumor cells, pilot screen (AID 823;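 active means cell viability at or below a set limit in both duplicate runs, the limit being the all-compound median minus 4 SD, cut at about 23% in these data, passing the limit was not always enough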;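 further: 0% = wells killed by 20 µM Hyamine and 100% = untreated DMSO cell wells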). As to conditions: HCT116 beta-catenin knockout viability, CellTiter-Glo, 60 h; at 10 µM; stronger effect = lower value. For orientation: ATP-based viability assays read luminescence as a measure of living cells.
A short description of test [5]: viability of PTEN-null HCT116 cells – cell-based, HCT116 clonal line, CellTiter-Glo, pilot screen (AID 824;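 active means viability at or below 27.92% in each of two runs, the all-compound median minus 4 SD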;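 further: 0% = 20 µM Hyamine control and 100% = vehicle cell control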). Particulars: HCT116 PTEN-deleted viability, 60 h, at 10 µM, stronger effect = lower value.
Test [6] is described as follows: RAM pathway blockade in budding yeast – dse1pr::URA3 reporter, 5-FOA selection, pilot screen (AID 869;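 active means inhibition over a set limit, the all-compound mean plus 3 SD, in both replicate runs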;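 further: 0% = DMSO wells with no growth and 100% = 10 µM 1-NA-PP1 with full growth; RAM network block rescues cells from 5-FOA so hits raise OD615 growth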). Particulars: S. cerevisiae dse1pr::URA3 5-FOA growth, OD615, 2 d; at 10 µM; stronger effect = higher value; strain carries analog-sensitive mutant Cbk1 kinase.
A short description of test [7]: RAM signaling pathway blockade in yeast – S. cerevisiae, Pdr1DBD-CYC8 efflux-inhibited sensitized strain, primary screen (AID 1298;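 active means RAM network inhibition above 8.4% in each of two replicates, 3 SD over the compound average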;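 further: 0% = DMSO untreated cells without growth and 100% = 10 µM 1-NA-PP1 full growth; higher means more yeast growth rescued from 5-FOA killing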). As to conditions: S. cerevisiae cbk1-as DSE1-URA3 strain, 5-FOA growth OD615, 2 d; at 50 µM; stronger effect = higher value.

Turning to `O=C(C1CCCN1S(=O)(=O)c1cccc2cccnc12)N1CCc2ccccc2C1` (stereo unspecified), the growth inhibition is -8.21% in test [1] and -13.1% in test [2]. In addition, the viability increase in test [3] is -1.96%. Also, the viability in test [4] was 92.3%; in test [5], 86.7%. In test [6], the inhibition is 0.745%. The RAM network inhibition in test [7] was 0.84%.

On to `CC(=O)N1CCc2cc(C(=O)CN3CCCCC3)ccc21`, for which the figures for the growth inhibition in test [1] and in test [2] were -6.58% and -8.28%, respectively. Moreover, the viability increase in test [3] is -2.19%. For the same compound, the viability was 99% in test [4] and 94.7% in test [5]. Besides, the inhibition in test [6] is 0.435%. Moreover, the RAM network inhibition in test [7] is 1.91%.

For the compound `c1ccc(Cn2nnc3c(N4CCOCC4)ncnc32)cc1`, the growth inhibition in test [1] was -15.8%; in test [2], -25.2%. Further, the viability increase in test [3] was -1.15%. Moreover, the results for the viability in test [4] and in test [5] were 92.7% and 89.5%, respectively. In addition, the inhibition in test [6] was 0.93%. In addition, the RAM network inhibition in test [7] is -0.79%.

With `O=C(O)CCCC(=O)NCCCc1ccccc1`, the values for the growth inhibition in test [1] and in test [2] were -6.08% and 3.99%, respectively. Further, in test [3], the viability increase was -2.85%. Moreover, the viability in test [4] was 98.5%; in test [5], 89.8%. Moreover, the inhibition in test [6] is 1.02%. In addition, the RAM network inhibition in test [7] was 2.45%.

On to `O=C(NC1CCCCC1)C1CC(=O)N(c2ccc(Cl)cc2)C1` (stereo unspecified), for which the growth inhibition in test [1] was -4.29%; in test [2], 1.57%. For the same compound, the viability increase in test [3] is -0.58%. Also, the viability was 95.5% in test [4] and 90.4% in test [5]. In test [6], the inhibition is 1.29%. Also, the RAM network inhibition in test [7] is 2.04%.

Regarding `COc1ccc(S(=O)(=O)Cc2ccc(C(=O)NCc3cccnc3)o2)cc1`, the growth inhibition in test [1] was -4.57%; in test [2] it was -10.1%. Moreover, the viability increase in test [3] was -5%. Further, the viability in test [4] was 88.2%; in test [5], 84%. Also, in test [6], the inhibition is 1%. Further, the RAM network inhibition in test [7] is 3.45%.

Take `COC(=O)C1=CN(CC2CCCO2)C=C(C(=O)OC)C1c1ccsc1` (stereo unspecified): the growth inhibition is -22.4% in test [1] and -3.27% in test [2]. Besides, the viability increase in test [3] was -4.97%. Moreover, the viability in test [4] is 92.1%; in test [5], 97.5%. Also, the inhibition in test [6] is 0.125%. The RAM network inhibition in test [7] was 4.53%.

Consider `O=C(NCCOC(=O)c1ccc(S(=O)(=O)N2CCOCC2)cc1)c1cccnc1`, for which the values for the growth inhibition in test [1] and in test [2] were -19.9% and -9.85%, respectively. Besides, the viability increase in test [3] was -0.91%. Also, the figures for the viability in test [4] and in test [5] were 89.8% and 91.7%, respectively. Further, in test [6], the inhibition is 2.44%. Moreover, the RAM network inhibition in test [7] is 2.11%.

With `O=C(COc1ccc(S(=O)(=O)NC2CCCCC2)cc1)Nc1ccc2c(c1)OCCO2`, the growth inhibition in test [1] was -2.47%; in test [2], 4.23%. In addition, the viability increase in test [3] was -2.05%. The viability in test [4] was 84%; in test [5], 70.8%. The inhibition in test [6] was 2.25%. In addition, the RAM network inhibition in test [7] was 5.01%.

Consider `Cc1ccc(S(=O)(=O)Cc2ccc(C(=O)N3CCCC3)o2)cc1`, for which the results for the growth inhibition in test [1] and in test [2] were -4.83% and -13.4%, respectively. Further, the viability increase in test [3] is -1.75%. Further, the viability in test [4] is 99.2%; in test [5], 108%. Further, the inhibition in test [6] is 1.19%. Also, in test [7], the RAM network inhibition is 4.1%.

Turning to `Cc1cccc(C2Nc3ccccc3C(=O)N2CCc2ccccc2)n1` (stereo unspecified), the growth inhibition in test [1] was -10.1%; in test [2], -2.82%. Further, the viability increase in test [3] was -2.91%. Further, the viability was 78.3% in test [4] and 73.5% in test [5]. Moreover, the inhibition in test [6] was 2.09%. Also, the RAM network inhibition in test [7] is 7.42%.

Take `Cc1nc2c3ccccc3n(CC(=O)c3ccc(F)cc3)c(=O)n2n1`: the growth inhibition was -13.8% in test [1] and -4.75% in test [2]. Also, the viability increase in test [3] is -2.79%. The results for the viability in test [4] and in test [5] were 96.8% and 94.7%, respectively. Moreover, the inhibition in test [6] is 3.38%. Moreover, the RAM network inhibition in test [7] was 3.78%.

For `O=C(CS(=O)(=O)c1cn(Cc2ccccc2Cl)c2ccccc12)N1CCOCC1`, the growth inhibition in test [1] was -3.44%; in test [2], 2.78%. Also, the viability increase in test [3] is -4.39%. The values for the viability in test [4] and in test [5] were 79% and 76%, respectively. The inhibition in test [6] was 3.23%. Moreover, in test [7], the RAM network inhibition was 5.08%.

As for `CCOC(=O)N1CCC(NC(=O)Cn2cc3c(n2)CCCCC3)CC1`, the growth inhibition in test [1] is -5.77%; in test [2], 5.48%. Further, the viability increase in test [3] is 1.03%. The viability in test [4] is 108%; in test [5], 98.6%. The inhibition in test [6] is -0.43%. In addition, the RAM network inhibition in test [7] was 0.41%.

Consider `COc1ccccc1CNS(=O)(=O)c1ccc2c(c1)oc(=O)n2C`, for which the growth inhibition in test [1] was -4.47%; in test [2], -0.685%. Besides, the viability increase in test [3] is -0.99%. For the same compound, the viability was 101% in test [4] and 86.7% in test [5]. Also, the inhibition in test [6] is 0.795%. Also, the RAM network inhibition in test [7] was 0.32%.

As to `COCCN1C(=O)c2oc3ccccc3c(=O)c2C1c1cccc(O)c1` (stereo unspecified), the results for the growth inhibition in test [1] and in test [2] were -7% and -8.97%, respectively. Moreover, the viability increase in test [3] was -0.6%. The viability was 107% in test [4] and 94.3% in test [5]. Moreover, the inhibition in test [6] is 1.1%. Moreover, the RAM network inhibition in test [7] was 2.85%.

Take `Cc1cccc(NC(=O)Nc2ccc(C#N)cc2)n1`: the growth inhibition in test [1] was -15.2%; in test [2], -6.73%. Also, the viability increase in test [3] is -5.92%. In addition, the viability was 18.1% (active) in test [4] and 17.4% (active) in test [5]. In addition, the inhibition in test [6] is -0.505%. Also, the RAM network inhibition in test [7] is 3.51%.

As to `Cc1noc(C)c1S(=O)(=O)N(CC(=O)NCc1ccc(Cl)cc1)c1ccc2c(c1)OCO2`, the figures for the growth inhibition in test [1] and in test [2] were -13.6% and -7.5%, respectively. Besides, the viability increase in test [3] was -3.36%. The values for the viability in test [4] and in test [5] were 104% and 97.9%, respectively. Moreover, the inhibition in test [6] is 2.81%. Also, the RAM network inhibition in test [7] was 1%.

The term viability denotes a read-out of living cells in per cent, often relative to untreated cells. What is called inhibition is the drop in the measured response relative to a control, in per cent.
